Measurements: ChEMBL document CHEMBL3271988, “Nitrogen analogues of 1,4-benzoquinones. Activities against the ascitic sarcoma 180 of mice” (J Med Chem, 1978)
Activity calls are given as the source filed them. No cut-off for these calls is given here.

How the values were obtained:
Sarcoma-180 [1] = assay: Antitumor activity against mouse Sarcoma 180 cells allografted in Swiss mouse at 8 mg/kg, ip three doses were given at 24 hrs interval starting 24 hrs after allograft injection relative to control; format: functional; conditions: route intraperitoneal
How it was run: (§1)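 Swiss mice given 10^6 ascitic sarcoma 180 cells ip; three ip doses at 24-h intervals starting 24 h later; controls received isotonic salt solution on the same schedule. […] Cures = alive without cancer cells at 60 days.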

Sarcoma-180 [2] = assay: Antitumor activity against mouse Sarcoma 180 cells allografted in Swiss mouse assessed as survival time at 8 mg/kg, ip three doses were given at 24 hrs interval starting 24 hrs after allograft injection relative to control; format: functional; conditions: route intraperitoneal
How it was run: (§2)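 Swiss mice inoculated ip with 10^6 ascitic sarcoma 180 cells. Compound given ip daily ×3 at 24-h intervals, starting 24 h after inoculation. Controls received isotonic saline on the same schedule; 6 mice per group. Mice alive at 60 days counted as 60 days in mean survival (±SD).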

Sarcoma-180 [3] = assay: Antitumor activity against mouse Sarcoma 180 cells allografted in Swiss mouse assessed as survival at 8 mg/kg, ip three doses were given at 24 hrs interval starting 24 hrs after allograft injection measured after 5 days; format: functional, organism-based; parameters: dose 8 mg/kg
How it was run: (§3)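 Swiss mice were injected ip with 10^6 ascitic sarcoma 180 cells. Three daily ip doses followed, the first 24 h after cell injection. The read-out was the number of mice surviving at 5 days, out of 6 treated.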

Sarcoma-180 [4] = assay: Antitumor activity against mouse Sarcoma 180 cells allografted in Swiss mouse assessed as weight gain at 8 mg/kg, ip three doses were given at 24 hrs interval starting 24 hrs after allograft injection measured after 3 days relative to control; format: functional; conditions: route intraperitoneal
How it was run: (§4)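 Ascitic sarcoma 180 model in Swiss mice: 10^6 cells ip, then three ip doses at 24-h intervals beginning 24 h later. Mice were weighed 1 day after cell injection and again 3 days later (24 h after the third dose). Percent weight gain of treated mice was compared with saline-treated controls on the same schedule.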

[5] = Acute toxicity in single ip dosed Swiss mouse assessed as death up to 5 days; format: organism-based; conditions: in vivo
How it was run: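 Male Swiss mice given one ip dose. LD50 taken as the single dose killing 50% of animals within 5 days.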

Sarcoma-180 [6] = assay: Antitumor activity against mouse Sarcoma 180 cells allografted in Swiss mouse assessed as cure at 8 mg/kg, ip three doses were given at 24 hrs interval starting 24 hrs after allograft injection measured after 60 days; format: functional, organism-based; parameters: dose 8 mg/kg
How it was run: (§5)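 Swiss mice given 10^6 ascitic sarcoma 180 cells ip. Starting 24 h later, three ip doses were given 24 h apart. Controls got isotonic salt solution on the same schedule. A cure was a mouse alive with no evidence of cancer cells 60 days after cell injection, reported per 6 mice.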

[7] = Half life of the compound in water at pH 7 at 25 degC by spectrophotometry; format: physicochemical
How it was run: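 Compound dissolved in absolute ethanol, then diluted into 0.01 M Tris buffer brought to pH 7 with HCl, 25 °C. Absorbance at λmax followed over hours or days; log absorbance vs time fitted by least squares, rate constant and half-time taken from the slope.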

Sarcoma-180 [8] = assay: Antitumor activity against mouse Sarcoma 180 cells allografted in Swiss mouse assessed as survival time at 5 mg/kg, ip three doses were given at 24 hrs interval starting 24 hrs after allograft injection relative to control; format: functional; conditions: route intraperitoneal; how it was run: as §2
Sarcoma-180 [9] = assay: Antitumor activity against mouse Sarcoma 180 cells allografted in Swiss mouse assessed as survival at 5 mg/kg, ip three doses were given at 24 hrs interval starting 24 hrs after allograft injection measured after 5 days; format: functional, organism-based; parameters: dose 5 mg/kg; how it was run: as §3
[10] = Redox potential of the compound in alcohol-water solution; conditions: buffer
Sarcoma-180 [11] = assay: Antitumor activity against mouse Sarcoma 180 cells allografted in Swiss mouse assessed as weight gain at 5 mg/kg, ip three doses were given at 24 hrs interval starting 24 hrs after allograft injection measured after 3 days relative to control; format: functional; conditions: route intraperitoneal; how it was run: as §4
Sarcoma-180 [12] = assay: Antitumor activity against mouse Sarcoma 180 cells allografted in Swiss mouse at 5 mg/kg, ip three doses were given at 24 hrs interval starting 24 hrs after allograft injection relative to control; format: functional; conditions: route intraperitoneal
How it was run: (§6)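 Swiss mice received 10^6 ascitic sarcoma 180 cells ip, then three ip doses 24 h apart starting at 24 h. Controls got isotonic salt solution on the same schedule. T/C% is mean survival time of treated over controls (6 mice per group).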

Sarcoma-180 [13] = assay: Antitumor activity against mouse Sarcoma 180 cells allografted in Swiss mouse assessed as weight gain at 22.5 mg/kg, ip three doses were given at 24 hrs interval starting 24 hrs after allograft injection measured after 3 days relative to control; format: functional; conditions: route intraperitoneal; how it was run: as §4
Sarcoma-180 [14] = assay: Antitumor activity against mouse Sarcoma 180 cells allografted in Swiss mouse assessed as survival time at 22.5 mg/kg, ip three doses were given at 24 hrs interval starting 24 hrs after allograft injection relative to control; format: functional; conditions: route intraperitoneal; how it was run: as §2
Sarcoma-180 [15] = assay: Antitumor activity against mouse Sarcoma 180 cells allografted in Swiss mouse at 22.5 mg/kg, ip three doses were given at 24 hrs interval starting 24 hrs after allograft injection relative to control; format: functional; conditions: route intraperitoneal; how it was run: as §6
Sarcoma-180 [16] = assay: Antitumor activity against mouse Sarcoma 180 cells allografted in Swiss mouse assessed as cure at 9 mg/kg, ip three doses were given at 24 hrs interval starting 24 hrs after allograft injection measured after 60 days; format: functional, organism-based; parameters: dose 9 mg/kg; how it was run: as §5
Sarcoma-180 [17] = assay: Antitumor activity against mouse Sarcoma 180 cells allografted in Swiss mouse at 9 mg/kg, ip three doses were given at 24 hrs interval starting 24 hrs after allograft injection relative to control; format: functional; conditions: route intraperitoneal; how it was run: as §1
Sarcoma-180 [18] = assay: Antitumor activity against mouse Sarcoma 180 cells allografted in Swiss mouse assessed as survival time at 9 mg/kg, ip three doses were given at 24 hrs interval starting 24 hrs after allograft injection relative to control; format: functional; conditions: route intraperitoneal; how it was run: as §2
Sarcoma-180 [19] = assay: Antitumor activity against mouse Sarcoma 180 cells allografted in Swiss mouse assessed as weight gain at 9 mg/kg, ip three doses were given at 24 hrs interval starting 24 hrs after allograft injection measured after 3 days relative to control; format: functional; conditions: route intraperitoneal; how it was run: as §4
Sarcoma-180 [20] = assay: Antitumor activity against mouse Sarcoma 180 cells allografted in Swiss mouse assessed as survival at 9 mg/kg, ip three doses were given at 24 hrs interval starting 24 hrs after allograft injection measured after 5 days; format: functional, organism-based; parameters: dose 9 mg/kg; how it was run: as §3
Sarcoma-180 [21] = assay: Antitumor activity against mouse Sarcoma 180 cells allografted in Swiss mouse assessed as survival time at 90 mg/kg, ip three doses were given at 24 hrs interval starting 24 hrs after allograft injection relative to control; format: functional; conditions: route intraperitoneal; how it was run: as §2
Sarcoma-180 [22] = assay: Antitumor activity against mouse Sarcoma 180 cells allografted in Swiss mouse assessed as weight gain at 90 mg/kg, ip three doses were given at 24 hrs interval starting 24 hrs after allograft injection measured after 3 days relative to control; format: functional; conditions: route intraperitoneal; how it was run: as §4
Sarcoma-180 [23] = assay: Antitumor activity against mouse Sarcoma 180 cells allografted in Swiss mouse assessed as survival at 90 mg/kg, ip three doses were given at 24 hrs interval starting 24 hrs after allograft injection measured after 5 days; format: functional, organism-based; parameters: dose 90 mg/kg; how it was run: as §3
Sarcoma-180 [24] = assay: Antitumor activity against mouse Sarcoma 180 cells allografted in Swiss mouse at 90 mg/kg, ip three doses were given at 24 hrs interval starting 24 hrs after allograft injection relative to control; format: functional; conditions: route intraperitoneal; how it was run: as §1
Sarcoma-180 [25] = assay: Antitumor activity against mouse Sarcoma 180 cells allografted in Swiss mouse assessed as survival time at 200 mg/kg, ip three doses were given at 24 hrs interval starting 24 hrs after allograft injection relative to control; format: functional; conditions: route intraperitoneal; how it was run: as §2
Sarcoma-180 [26] = assay: Antitumor activity against mouse Sarcoma 180 cells allografted in Swiss mouse assessed as weight gain at 200 mg/kg, ip three doses were given at 24 hrs interval starting 24 hrs after allograft injection measured after 3 days relative to control; format: functional; conditions: route intraperitoneal; how it was run: as §4
Sarcoma-180 [27] = assay: Antitumor activity against mouse Sarcoma 180 cells allografted in Swiss mouse assessed as survival at 200 mg/kg, ip three doses were given at 24 hrs interval starting 24 hrs after allograft injection measured after 5 days; format: functional, organism-based; parameters: dose 200 mg/kg; how it was run: as §3
Sarcoma-180 [28] = assay: Antitumor activity against mouse Sarcoma 180 cells allografted in Swiss mouse at 200 mg/kg, ip three doses were given at 24 hrs interval starting 24 hrs after allograft injection relative to control; format: functional; conditions: route intraperitoneal; how it was run: as §6

Compound: O=C1C(Cl)=CC(=NBr)C=C1Cl
- T/C (Sarcoma-180 [1]): 165%
- Survival (Sarcoma-180 [2]): 27.2 days
- Activity (Sarcoma-180 [3]): Active
- Activity (Sarcoma-180 [4]): -5.1%
- LD50 at 120 h [5]: 20 mg/kg
- Activity (Sarcoma-180 [6]): inactive
- half-life [7]: 3.7 h

Compound: O=C1C=CC(=NCl)C=C1
- Survival (Sarcoma-180 [8]): 40.5 days
- Activity (Sarcoma-180 [9]): Active
- Redox potential [10]: 0.652 V
- LD50 at 120 h [5]: 12.5 mg/kg
- half-life [7]: 35.3 h
- Activity (Sarcoma-180 [11]): -6.9%
- T/C (Sarcoma-180 [12]): 246%

Compound: O=C1C(Br)=CC(=NCl)C=C1Br
- Activity (Sarcoma-180 [13]): -25%
- Survival (Sarcoma-180 [14]): 41 days
- Redox potential [10]: 0.665 V
- LD50 at 120 h [5]: 63 mg/kg
- half-life [7]: 23.3 h
- T/C (Sarcoma-180 [15]): 218%

Compound: O=C1C(Br)=CC(=NBr)C=C1Br
- Activity (Sarcoma-180 [16]): inactive
- T/C (Sarcoma-180 [17]): 178%
- Survival (Sarcoma-180 [18]): 22.8 days
- Activity (Sarcoma-180 [19]): -3%
- Redox potential [10]: 0.678 V
- LD50 at 120 h [5]: 25 mg/kg
- half-life [7]: 10.4 h
- Activity (Sarcoma-180 [20]): Active

Compound: O=C1C=C/C(=N/O)C(Cl)=C1
- Survival (Sarcoma-180 [21]): 39 days
- Activity (Sarcoma-180 [22]): -2.4%
- Activity (Sarcoma-180 [23]): Active
- Redox potential [10]: 0.537 V
- LD50 at 120 h [5]: 380 mg/kg
- T/C (Sarcoma-180 [24]): 304%

Compound: O=C1C=C/C(=N/O)C(I)=C1
- Survival (Sarcoma-180 [25]): 23.7 days
- Activity (Sarcoma-180 [26]): 0%
- Activity (Sarcoma-180 [27]): Active
- T/C (Sarcoma-180 [28]): 171%
- Redox potential [10]: 0.531 V
- LD50 at 120 h [5]: 550 mg/kg
